Source: PubChem
Only some compounds are listed: those with a hit (about 5.8% of all), similar ones and a draw of the others.
IDH1 mut inh – inhibitors of IDH1 R132H reductase, primary screen, biochemical, plate reader, single point. Isocitrate dehydrogenase [NADP] cytoplasmic (Homo sapiens), O75874. inhibition, % at 10 µM. diaphorase/resazurin fluorescence, 60 min. AID 624101, 2012. 0.18% of 70,000 active; in the data active = inhibition above about 34%; inconclusive = no clear call, values can overlap the other calls; inactive = below about 11%
Target sequence (O75874 whole entry R132H): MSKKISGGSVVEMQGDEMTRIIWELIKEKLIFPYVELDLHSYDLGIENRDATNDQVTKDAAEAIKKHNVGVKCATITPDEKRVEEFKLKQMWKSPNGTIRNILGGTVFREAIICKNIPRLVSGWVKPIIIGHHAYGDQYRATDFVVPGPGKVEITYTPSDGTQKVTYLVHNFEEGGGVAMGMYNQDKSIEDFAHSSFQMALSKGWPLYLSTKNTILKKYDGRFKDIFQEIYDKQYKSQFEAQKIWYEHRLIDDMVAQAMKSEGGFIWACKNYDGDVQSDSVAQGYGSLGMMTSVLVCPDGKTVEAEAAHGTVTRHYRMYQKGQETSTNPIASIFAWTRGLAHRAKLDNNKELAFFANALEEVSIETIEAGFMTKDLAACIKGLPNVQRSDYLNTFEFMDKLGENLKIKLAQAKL
KDM4C inh – inhibitors of GASC-1 (KDM4C) histone demethylase, primary screen, biochemical, single concentration HTS. GST-KDM4C 2-372, H3K9me3 peptide, LANCE TR-FRET. inhibition, % at 12.5 µM. 0.15% of 96,000 active;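 active = mean replicate inhibition above about 25%, with at least 55% of replicates also reaching it, limit read from the data, passing the limit was not always enough; inconclusive = only one of those two conditions met; inactive = neither condition met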
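Compound: one test concentration per compound; Material: GST-GASC-1 enzyme fragment 2-372; Amount: GASC-1 enzyme at 10 nM final in reaction; Also added: H3K9me3 peptide substrate, Fe(II), 2-oxoglutarate; Technique: LANCE TR-FRET; Times: 30 min demethylation and 1 h detection at room temperature.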
Pf Dd2 growth – P. falciparum Dd2 growth inhibitors, primary screen, SYBR Green fluorescence, single dose replicates; activity change, % at 10 µM; 2.3% of 94,000 active; 72 h; active compounds read low; in the data active = activity change below about -80%; inconclusive = no clear call, values can overlap the other calls
Tcruzi prolif – T. cruzi intracellular proliferation inhibitors, primary screen, cell-based, beta-gal Tulahuen parasites, NIH3T3 host, luminescence; T. cruzi beta-gal in NIH3T3, GalScreen luminescence, 90 h; inhibition, % at 8.34 µM; 5.9% of 77,000 active; AID 624255, 2012;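 active = mean inhibition above about 93%, with at least 55% of replicates each passing it, limit read from the data, passing the limit was not always enough; inconclusive = only one of those two conditions holds; inactive = neither condition holds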
Each line names hits and unclear results; the compound was inactive in the other large screens; ! = repeats disagree.

COc1ccc(-c2cnc3c(c2)C(=O)N([C@H](C)CO)C[C@@H](C)[C@H](CN(C)C(=O)Cc2ccccn2)O3)cc1	none
O=C(C[C@H]1CC[C@@H]2[C@H](COC[C@@H](O)CN2C(=O)c2ccccn2)O1)N1CCN(c2ccccc2)CC1	none (no result: IDH1 mut inh)
C[C@@H]1CN([C@H](C)CO)S(=O)(=O)c2ccc(-c3ccc(F)cc3)cc2O[C@H]1CN(C)C(=O)C1CCOCC1	none
C[C@@H]1CN([C@H](C)CO)C(=O)c2cc(NC(=O)Nc3cccc4ccccc34)ccc2O[C@@H](C)CCCCO[C@@H]1CN(C)S(=O)(=O)c1cn(C)cn1	Pf Dd2 growth -88.1 (no result: IDH1 mut inh)
O=C(Nc1ccccc1F)N1CC(=O)N2[C@H](CO)[C@@H](c3ccc(-c4ccccc4)cc3)[C@H]2C1	Pf Dd2 growth -84 (no result: IDH1 mut inh, Tcruzi prolif)
COc1ccc(NC(=O)Nc2ccc3c(c2)C(=O)N([C@H](C)CO)C[C@@H](C)[C@@H](CN(C)CC2CCCCC2)OCCCC[C@@H](C)O3)cc1	Pf Dd2 growth -81
C[C@H](CO)N1C[C@H](C)[C@@H](CN(C)Cc2ccc(C(=O)Nc3ccccc3N)cc2)Oc2c(NC(=O)Nc3ccccc3)cccc2C1=O	Pf Dd2 growth -86 (no result: IDH1 mut inh)
COc1ccc(-c2ccc3c(c2)[C@H]2[C@H](CCN2Cc2ccncc2)[C@@H](CO)N3)cc1	Pf Dd2 growth -82.1 (no result: IDH1 mut inh, Tcruzi prolif)
COc1ccc(C#Cc2ccc3c(c2)[C@@H]2[C@@H](CCN2C(=O)C2CCOCC2)[C@@H](CO)N3)cc1	none (no result: IDH1 mut inh)
COC(=O)C[C@@H]1C[C@H]2c3cc(N(C)C)ccc3O[C@H]2[C@@H](CO)O1	none (no result: KDM4C inh)
N#C[C@H]1[C@@H](c2ccc(C#CCC3CCCC3)cc2)[C@H](CO)N1C(=O)c1ccccn1	Tcruzi prolif 101 (no result: IDH1 mut inh)
C[C@H]1CN([C@@H](C)CO)C(=O)c2cccc(NC(=O)c3ccc(-c4nccs4)cc3)c2O[C@@H]1CN(C)Cc1ccc(C(=O)Nc2ccccc2N)cc1	Pf Dd2 growth -90, Tcruzi prolif 104 (no result: IDH1 mut inh)
CNC(=O)CN(C)S(=O)(=O)c1ccc(OC)c(C)c1	none (no result: KDM4C inh, Pf Dd2 growth, Tcruzi prolif)
COc1ccc(S(=O)(=O)N(C)C[C@@H]2OCCCC[C@H](C)Oc3ccc(NC(=O)Nc4ccc(C(F)(F)F)cc4)cc3C(=O)N([C@H](C)CO)C[C@H]2C)cc1	Pf Dd2 growth -82.9 (no result: IDH1 mut inh, KDM4C inh)
CCCN(C)C[C@H]1OCCCC[C@@H](C)Oc2ccc(NC(=O)c3ccncc3)cc2C(=O)N([C@H](C)CO)C[C@@H]1C	none
C[C@@H]1CCCCO[C@H](CN(C)CC2CCCCC2)[C@@H](C)CN([C@H](C)CO)C(=O)c2cc(NC(=O)Cc3ccccc3)ccc2O1	Pf Dd2 growth -84 (no result: IDH1 mut inh)
C[C@@H]1CN([C@@H](C)CO)S(=O)(=O)c2ccc(C#Cc3ccncc3)cc2O[C@@H]1CN(C)C(=O)C1CC1	none (no result: IDH1 mut inh)
C[C@H]1CN([C@@H](C)CO)C(=O)c2c(c3ccccc3n2C)-c2ccccc2CO[C@@H]1CN(C)Cc1ccc(-c2ccccc2)cc1	Pf Dd2 growth -91.5 (no result: IDH1 mut inh, Tcruzi prolif)
COc1ccc(S(=O)(=O)N(C)C[C@@H]2Oc3ccc(NS(=O)(=O)c4ccc(F)cc4)cc3C(=O)N([C@H](C)CO)C[C@H]2C)cc1	none
Cc1noc(C)c1NC(=O)Nc1ccc2c(c1)C(=O)N([C@H](C)CO)C[C@H](C)[C@@H](CN(C)Cc1ccc(C(=O)Nc3ccccc3N)cc1)O2	none (no result: Tcruzi prolif)
COc1ccc(NC(=O)Nc2cccc3c2O[C@H](CN(C)C(=O)Nc2cccc4ccccc24)[C@H](C)CN([C@@H](C)CO)C3=O)cc1	Pf Dd2 growth -88.0
O=C(C[C@@H]1CC[C@H]2[C@@H](COC[C@@H](O)CN2Cc2ccc(Oc3ccccc3)cc2)O1)N1CCN(c2ccccc2)CC1	none (no result: IDH1 mut inh)
O=C(Nc1ccccc1F)N1CC(=O)N2[C@H](CO)[C@H](c3ccc(-c4ccccc4)cc3)[C@@H]2C1	none (no result: IDH1 mut inh, Tcruzi prolif)
C[C@@H]1CCCCO[C@@H](CN(C)Cc2ccc(Cl)c(Cl)c2)[C@H](C)CN([C@H](C)CO)C(=O)c2cc(NC(=O)C3CCCCC3)ccc2O1	Pf Dd2 growth -83
C[C@@H]1CN([C@H](C)CO)C(=O)c2cc(NC(=O)Nc3cccc4ccccc34)ccc2O[C@@H](C)CCCCO[C@H]1CN(C)Cc1ccc(Cl)c(Cl)c1	none (no result: Tcruzi prolif)
COc1ccc(S(=O)(=O)N(C)C[C@@H]2OCCCC[C@@H](C)Oc3ccc(NC(=O)Nc4ccc(C(F)(F)F)cc4)cc3C(=O)N([C@@H](C)CO)C[C@@H]2C)cc1	Pf Dd2 growth -87.5 (no result: IDH1 mut inh)
COc1ccc2c3c([nH]c2c1)[C@H](CO)N(C(=O)c1ccccn1)CC31CCN(C(=O)C2CCCC2)CC1	none (no result: IDH1 mut inh, Tcruzi prolif)
COc1ccc2c3c([nH]c2c1)[C@H](CO)N(C(=O)c1cccc(F)c1)CC31CCN(C(=O)CC2CC2)CC1	Pf Dd2 growth -82 (no result: IDH1 mut inh, Tcruzi prolif)
COc1ccc(S(=O)(=O)N(C)C[C@H]2OCCCC[C@@H](C)Oc3ccc(NC(=O)Nc4ccc(C(F)(F)F)cc4)cc3C(=O)N([C@@H](C)CO)C[C@@H]2C)cc1	Pf Dd2 growth -84.7
CCCN(C)C[C@H]1OCCCC[C@@H](C)Oc2ccc(NC(=O)c3ccncc3)cc2C(=O)N([C@@H](C)CO)C[C@H]1C	Pf Dd2 growth -88 (no result: IDH1 mut inh)
CO[C@@H]1CN(C)C(=O)c2cc(NC(=O)c3ccc4c(c3)OCO4)ccc2OC[C@H](C)N(CC2CC2)C[C@H]1C	none
COc1ccc(S(=O)(=O)Nc2ccc3c(c2)C(=O)N([C@@H](C)CO)C[C@@H](C)[C@H](CN(C)C(=O)Nc2ccccc2)OCCCC[C@@H](C)O3)cc1	Tcruzi prolif 111 (no result: IDH1 mut inh)
O=C(C[C@H]1CC[C@H](NC(=O)c2cccc(F)c2)[C@H](CO)O1)NCc1ccc(Oc2ccccc2)cc1	none
C[C@@H]1CN([C@H](C)CO)C(=O)c2cc(C3=CCCC3)cnc2O[C@@H]1CN(C)C	none
COc1ccc(S(=O)(=O)N(C)C[C@@H]2Oc3ccc(NS(=O)(=O)c4ccc(F)cc4)cc3CC(=O)N([C@@H](C)CO)C[C@@H]2C)cc1	none
CC(C)c1cn(CC[C@@H]2CC[C@H](N)[C@@H](CO)O2)nn1	KDM4C inh 38.3
CO[C@H]1CN(C)C(=O)c2cc(NS(C)(=O)=O)ccc2OC[C@H](C)N(C(=O)CC2CC2)C[C@H]1C	IDH1 mut inh 44.5
C[C@H](CO)N1C[C@H](C)[C@@H](CN(C)Cc2ccc(-c3ccccc3)cc2)Oc2ccc(NC(=O)Nc3ccc(F)cc3)cc2C1=O	none
COc1cccc(CN(C)C[C@H]2OCc3ccccc3-c3c(n(C)c4ccccc34)C(=O)N([C@H](C)CO)C[C@H]2C)c1	Pf Dd2 growth -88 (no result: IDH1 mut inh, Tcruzi prolif)
CN1[C@@H]2Cn3c(ccc(/C=C/c4ccccc4)c3=O)[C@H]1[C@@H](C(=O)NC1CCCCC1)[C@@H]2CO	none (no result: IDH1 mut inh, Tcruzi prolif)
C[C@@H]1CN([C@H](C)CO)C(=O)c2cccc(NC(=O)CCCCCC(=O)Nc3ccccc3N)c2O[C@@H]1CN(C)Cc1ccc2c(c1)OCO2	Pf Dd2 growth -85 (no result: Tcruzi prolif)
CO[C@@H]1CN(C)C(=O)c2ccc(NS(C)(=O)=O)cc2OC[C@@H](C)N(C(=O)C2CC2)C[C@H]1C	none (no result: Pf Dd2 growth, Tcruzi prolif)
